Assay results taken from ChEMBL document CHEMBL1649111, “Restoration of susceptibility of intracellular methicillin-resistant Staphylococcus aureus to beta-lactams: comparison of strains, cells, and antibiotics” (Antimicrob Agents Chemother, 2008).

Experiments:
[1] = Chemical stability of the compound assessed as compound remaining after 24 hrs PBS buffer by HPLC analysis at pH 5.5; format: physicochemical; details: read-out: Activity
Procedure, shortened: (§1)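 Drug at 50 mg/liter initial concentration incubated 24 h at 37°C in buffered medium at pH 7.4 or 5.5. Remaining drug measured by HPLC signal disappearance; mobile phase 25 mM phosphate buffer pH 6.7 with acetonitrile (75:25).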

[2] = Chemical stability of the compound assessed as compound remaining after 24 hrs in PBS buffer by HPLC analysis at pH 7.4; format: physicochemical; details: read-out: Activity; procedure, shortened: as §1
[3] = system: THP-1; test: Ratio of intracellular to extracellular drug level in human THP1 cells at 250 mg/L after 24 hrs; format: ADME, cell-based; details: thp-1, 24 h
Procedure, shortened: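 THP-1 cells incubated 24 h at 250 mg/liter extracellular drug. Cell lysates assayed microbiologically with MSSA ATCC 25923; content expressed per mg total protein. Cellular/extracellular ratio calculated assuming cell volume of 5 μl per mg protein.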

Row | remaining at 24 h [1] [%] | remaining at 24 h [2] [%] | Ratio [3] | Compound
1 | 30.5 | 39.3 | 0.05 | C[C@@H](O)[C@H]1C(=O)N2C(C(=O)O)=C(SCCN=CN)C[C@H]12 [IMIPENEM ANHYDROUS]
2 | 40.3 | 49.3 | 0.2 | C[C@@H](O)[C@H]1C(=O)N2C(C(=O)O)=C(S[C@@H]3CN[C@H](C(=O)N(C)C)C3)[C@H](C)[C@H]12 [MEROPENEM]

Row | Compound | remaining at 24 h [1] [%] | remaining at 24 h [2] [%] | Ratio [3]
3 | Cc1onc(-c2ccccc2)c1C(=O)N[C@@H]1C(=O)N2[C@@H]1SC(C)(C)[C@@H]2C(=O)O [OXACILLIN] | 91.8 | 94.2 | 0.2
